According to ChEMBL document CHEMBL3407380, “Structure-based design of phthalimide derivatives as potential cyclooxygenase-2 (COX-2) inhibitors: anti-inflammatory and analgesic activities” (Eur J Med Chem, 2015):

How the values were obtained:
[1] = test system: Mus musculus; assay: Analgesic activity in ip dosed albino Swiss mouse assessed as licking or blowing latency time measured 60 mins post dose by hot plate method; assay type: functional; details: 1 h
[2] = test system: Rattus norvegicus; assay: Antiinflammatory activity in ip dosed Sprague-Dawley rat assessed as inhibition of carrageenan-induced paw edema measured 2 hrs post dose by displacement plethysmometer analysis; assay type: functional
[3] = target: T1, Prostaglandin G/H synthase 1 (Ovis aries, UniProt P05979); assay: Inhibition of ovine COX1 assessed as inhibition of PGF2alpha production from PGH2 preincubated for 5 mins before arachidonic acid addition measured after 2 mins by enzyme immunoassay
T1 sequence (P05979 whole entry): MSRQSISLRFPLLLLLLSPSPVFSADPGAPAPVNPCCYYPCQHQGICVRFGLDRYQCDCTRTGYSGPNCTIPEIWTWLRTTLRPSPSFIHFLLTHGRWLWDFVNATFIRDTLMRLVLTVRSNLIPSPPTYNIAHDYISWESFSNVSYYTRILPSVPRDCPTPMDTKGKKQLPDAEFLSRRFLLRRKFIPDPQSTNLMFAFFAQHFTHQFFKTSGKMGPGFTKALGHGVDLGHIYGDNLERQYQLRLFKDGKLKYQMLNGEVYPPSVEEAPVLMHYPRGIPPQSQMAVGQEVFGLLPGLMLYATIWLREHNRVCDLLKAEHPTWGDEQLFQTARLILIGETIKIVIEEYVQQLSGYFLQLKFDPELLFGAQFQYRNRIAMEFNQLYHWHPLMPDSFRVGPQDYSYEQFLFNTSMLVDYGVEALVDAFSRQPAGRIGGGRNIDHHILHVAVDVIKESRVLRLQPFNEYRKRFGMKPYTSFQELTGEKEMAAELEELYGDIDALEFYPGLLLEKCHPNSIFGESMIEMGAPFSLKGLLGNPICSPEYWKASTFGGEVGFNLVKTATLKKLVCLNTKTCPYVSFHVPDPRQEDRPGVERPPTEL
In short: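 Ovine COX-1 from a COX-1/COX-2 inhibitor screening kit, in 0.1 M Tris-HCl pH 8.0. Enzyme was incubated with inhibitor for 5 min at 37 °C. Arachidonic acid (100 µM solution) was then added, and the reaction was stopped with 1 M HCl after 2 min. Prostaglandins were quantified by competitive acetylcholinesterase-tracer EIA read at 410 nm.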

Q: With COc1ccc(CN2C(=O)c3cccc4cccc(c34)C2=O)cc1 as the compound, how does the ED50 [1] read?
A: 119 mg/kg

Q: And the ED50 [2]?
A: 129 mg/kg

Q: And the IC50 [3]?
A: > 100 µM

Q: COc1ccc(CN2C(=O)c3ccccc3C2=O)cc1 was tested. Which ED50 [1] did it give?
A: 107 mg/kg

Q: What about the ED50 [2] of the same compound?
A: 162 mg/kg

Q: And the IC50 [3]?
A: 110 µM

Q: Which results are given for COc1cc(CN2C(=O)CCC2=O)cc(OC)c1OC?
A: ED50 [1]: 95 mg/kg; ED50 [2]: 180 mg/kg; IC50 [3]: > 100 µM

Q: With COc1ccc(CN2C(=O)CCC2=O)cc1 as the compound, how does the IC50 [3] read?
A: > 100 µM

Q: For O=C1CCC(=O)N1Cc1ccc(F)cc1, which IC50 [3] is on record?
A: > 100 µM

Q: What does the source list for COc1cc(CN2C(=O)C3CC=CCC3C2=O)cc(OC)c1OC (configuration not stated)?
A: ED50 [1]: 125 mg/kg; ED50 [2]: 171 mg/kg; IC50 [3]: > 100 µM

Q: COc1ccc(CN2C(=O)C3CC=CCC3C2=O)cc1 (configuration not stated) was tested. Which IC50 [3] did it give?
A: > 100 µM

Q: O=C1C2CC=CCC2C(=O)N1Cc1ccc(F)cc1 (configuration not stated) was tested. Which IC50 [3] did it give?
A: > 100 µM

Q: With COc1cc(CN2C(=O)c3ccccc3C2=O)cc(OC)c1OC as the compound, how does the ED50 [1] read?
A: 110 mg/kg

Q: And the ED50 [2]?
A: 149 mg/kg

Q: And the IC50 [3]?
A: > 100 µM

Q: For O=C1c2ccccc2C(=O)N1Cc1ccc(F)cc1, which ED50 [1] is on record?
A: 90 mg/kg

Q: What about the ED50 [2] of the same compound?
A: 170 mg/kg

Q: And the IC50 [3]?
A: 116 µM

Q: Which results are given for COc1cc(CN2C(=O)c3ccc(C)cc3C2=O)cc(OC)c1OC?
A: ED50 [2]: 130 mg/kg; IC50 [3]: > 100 µM

Q: What does the source list for COc1ccc(CN2C(=O)c3ccc(C)cc3C2=O)cc1?
A: ED50 [1]: 80.5 mg/kg; ED50 [2]: 153 mg/kg; IC50 [3]: > 100 µM

Q: Which results are given for Cc1ccc2c(c1)C(=O)N(Cc1ccc(F)cc1)C2=O?
A: ED50 [1]: 97 mg/kg; ED50 [2]: 172 mg/kg; IC50 [3]: > 100 µM

Q: For COc1cc(CN2C(=O)c3ccc(C(C)(C)C)cc3C2=O)cc(OC)c1OC, which ED50 [1] is on record?
A: 79.3 mg/kg

Q: What about the ED50 [2] of the same compound?
A: 147 mg/kg

Q: What about the IC50 [3] of the same compound?
A: > 100 µM

Q: For COc1ccc(CN2C(=O)c3ccc(C(C)(C)C)cc3C2=O)cc1, which ED50 [1] is on record?
A: 96.1 mg/kg

Q: What about the ED50 [2] of the same compound?
A: 137 mg/kg

Q: What about the IC50 [3] of the same compound?
A: > 100 µM

Q: With CC(C)(C)c1ccc2c(c1)C(=O)N(Cc1ccc(F)cc1)C2=O as the compound, how does the IC50 [3] read?
A: > 100 µM

Q: How did the ED50 [1] turn out when COc1cc(CN2C(=O)c3ccc([N+](=O)[O-])cc3C2=O)cc(OC)c1OC was run?
A: 27.6 mg/kg

Q: And the ED50 [2]?
A: 54 mg/kg

Q: And the IC50 [3]?
A: 120 µM

Q: Which results are given for COc1ccc(CN2C(=O)c3ccc([N+](=O)[O-])cc3C2=O)cc1?
A: ED50 [1]: 17 mg/kg; ED50 [2]: 68 mg/kg; IC50 [3]: 119 µM

Q: Which results are given for O=C1c2ccc([N+](=O)[O-])cc2C(=O)N1Cc1ccc(F)cc1?
A: ED50 [1]: 35 mg/kg; ED50 [2]: 127 mg/kg; IC50 [3]: > 100 µM

Q: How did the ED50 [1] turn out when COc1cc(CN2C(=O)c3cc(Cl)c(Cl)cc3C2=O)cc(OC)c1OC was run?
A: 57.4 mg/kg

Q: What about the ED50 [2] of the same compound?
A: 67 mg/kg

Q: And the IC50 [3]?
A: 120 µM

Q: With COc1ccc(CN2C(=O)c3cc(Cl)c(Cl)cc3C2=O)cc1 as the compound, how does the ED50 [1] read?
A: 51.2 mg/kg

Q: What about the ED50 [2] of the same compound?
A: 75 mg/kg

Q: And the IC50 [3]?
A: 131 µM

Q: Which IC50 [3] does the source give for O=C1c2cc(Cl)c(Cl)cc2C(=O)N1Cc1ccc(F)cc1 here?
A: > 100 µM

Q: Which ED50 [1] does the source give for COc1cc(CN2C(=O)c3c(Cl)c(Cl)c(Cl)c(Cl)c3C2=O)cc(OC)c1OC here?
A: 54.7 mg/kg

Q: And the ED50 [2]?
A: 144 mg/kg

Q: And the IC50 [3]?
A: > 100 µM

Q: What does the source list for COc1ccc(CN2C(=O)c3c(Cl)c(Cl)c(Cl)c(Cl)c3C2=O)cc1?
A: ED50 [1]: 52.9 mg/kg; ED50 [2]: 103 mg/kg; IC50 [3]: > 100 µM

Q: With O=C1c2c(Cl)c(Cl)c(Cl)c(Cl)c2C(=O)N1Cc1ccc(F)cc1 as the compound, how does the IC50 [3] read?
A: > 100 µM

Q: How did the ED50 [1] turn out when COc1cc(CN2C(=O)c3nccnc3C2=O)cc(OC)c1OC was run?
A: 40.5 mg/kg

Q: And the ED50 [2]?
A: 119 mg/kg

Q: And the IC50 [3]?
A: > 100 µM

Q: For O=C1c2nccnc2C(=O)N1Cc1ccc(F)cc1, which IC50 [3] is on record?
A: > 100 µM

Q: How did the ED50 [1] turn out when COc1cc(CN2C(=O)c3cccc4cccc(c34)C2=O)cc(OC)c1OC was run?
A: 88 mg/kg

Q: And the ED50 [2]?
A: 115 mg/kg

Q: What about the IC50 [3] of the same compound?
A: > 100 µM

Q: O=C1c2cccc3cccc(c23)C(=O)N1Cc1ccc(F)cc1 was tested. Which IC50 [3] did it give?
A: > 100 µM

Q: COc1ccc(CN2C(=O)c3nccnc3C2=O)cc1 was tested. Which ED50 [1] did it give?
A: 106 mg/kg

Q: What about the ED50 [2] of the same compound?
A: 159 mg/kg

Q: What about the IC50 [3] of the same compound?
A: 117 µM

Q: How did the ED50 [1] turn out when Cc1ccc(-c2cc(C(F)(F)F)nn2-c2ccc(S(N)(=O)=O)cc2)cc1 [CELECOXIB] was run?
A: 71 mg/kg
